Experimental findings from PubChem BioAssay AID623982 (Broad Institute, 2012) are described below.

Several values for one entry are separate records, joined by “and”; a condition that tells them apart may be missing. Identical values can stand only once. Activity calls are given as the source filed them.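 Rule for the calls: active = compounds cutting fungal growth signal with fitted half-effect dose at most twice the top valid dose; inconclusive = flat curve at 30 to 70% inhibition, or poor fit; inactive = the rest.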

The subject of the first assay is C. albicans CaCi-17 growth, Alamar Blue fluorescence, 48 h. The assay can be described thus: C. albicans CaCi-17 antifungal growth inhibitors – CaCi-17 strain, retest, dry powder, set 3, dose response (AID 623982).
Conditions: not given
The essentials:
(§1)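 control set = amphotericin B at 10 µM as positive control | medium = buffered RPMI | technique = fluorescence from Alamar Blue conversion, read 2 h after dye addition | timing = 48 h exposure, 37 °C, humidified, static | read-out basis = growth inhibition as signal decrease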
`CC1/C=C/C=C\C=C\C=C\C=C\C=C\C=C\C(O[C@H]2OC(C)C(O)C(N)C2O)CC2OC(O)(CC(O)CC(O)C(O)CCC(O)CC(O)CC(=O)OC(C)C(C)C1O)CC(O)C2C(=O)O` (stereo partly specified): the AC50 (usually the concentration giving half of the maximal activity seen) is 83.8 nM.
On the same count and under the same terms, in the case of `CCOC(=O)N1C(=O)C2(CCCCC2)N(c2ccc(F)cc2)C1=S` it was 783 nM.

Tested on in the next assay: not listed separately
The assay is described as above. The note with it: C. albicans CaCi-17 growth, Alamar Blue fluorescence, 48 h; at 3 µM (top of the series). The essentials:
as §1
On the technique in general: The colour change of resazurin is a common sign of viable cells or microbes.
In the case of `CCOC(=O)N1C(=O)C2(CCCCC2)N(c2ccc(C)cc2)C1=S`, the activity change, negative = inhibition was 100% (inactive) and 85.9% (inactive).
The same measure, in the same setting: in the case of `C/C=C/[C@@H]1[C@H]2C[C@@H](C)CC[C@@H]2C(C)=C[C@H]1C(=O)c1c(O)c(-c2ccc(O)cc2)c[nH]c1=O` it was 54.1% (inactive); in that of `CCOC(=O)N1C(=O)C2(CCCCC2)N(c2cccc(C)c2)C1=S`, 70.9% (inactive).
Same read-out and setting: in the case of `CCOC(=O)N1C(=O)C2(CCCCC2)N(c2ccccc2)C1=S` it was 104% (inactive).
